NLRP3 yeast inh: NALP3 inflammasome inhibitors in reconstituted yeast, primary screen, luminescence, uHTS | Yeast reconstituted NLRP3/ASC/caspase-1, beta-gal luminescence, 24 h | inhibition, % at 10 µM | actives 0.39% (n = 330,000) | AID 2825, 2010;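 active means inhibition of 50% or more; inactive means inhibition below 50%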;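 further: plate controls were induced DMSO wells for no effect and uninduced yeast grown without galactose for full effect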
NALP1 inh: NALP1 inflammasome inhibitors in reconstituted yeast, colorimetric, S. cerevisiae, triplicate retest; S. cerevisiae NALP1/ASC/caspase-1 growth, X-gal OD620, 72 h; inhibition, % at 10 µM; actives 0.61% (n = 280,000); in the data active means inhibition mostly above about 24%, no sharp cut-off; inactive means mostly below about 32%
Arr AP2 block: inhibitors of beta-arrestin/AP2 binding, primary screen, biochemical, GPCR trafficking, flow cytometry. beta-arrestin 1 C-terminal peptide binding to AP2 beta2-adaptin appendage (human). inhibition, % at 10 µM. actives 0.31% (n = 340,000). FITC-arrestin peptide / GST-AP2 beads; AP2 beta2 appendage carries R879A mutation;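 active means inhibition above a set limit, near 3 SD of compounds lacking own fluorescence, cut at about 54% in these data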;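 further: plate controls were DMSO wells for no effect and 5 µM unlabelled arrestin peptide for full effect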
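System: GST-AP2 R879A glutathione beads; medium: PBS, Tween 20 0.05%, BSA 0.1%; reagent: fluorescein-tagged arrestin peptide at 50 nM final; schedule: pre-incubation 12 min, peptide binding 1 h, room temperature; detection: flow cytometry, FL1 (488/535 nm); read-out: inhibition as reduced fluorescein signal on beads, percent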
PolyA inh: polyadenylation inhibitors in yeast reporter cells, primary screen, luminescence, S. cerevisiae. S. cerevisiae SKY197-pL101 polyadenylation reporter, beta-gal luminescence; efflux-impaired pdr1/pdr3 knockout yeast; score 100 = 6 SD above DMSO. activity score, % at 12 µM. actives 0.02% (n = 300,000);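 active means lowest replicate activity score at least 50, where 100 means six control SD above control mean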;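 further: yeast exposed to compound for 9 h at 30 °C; higher score means more reporter readthrough which indicates perturbed polyadenylation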
DSG3 Ab inh: inhibitors of pemphigus antibody binding to DSG3, primary screen, biochemical, bead-based, flow cytometry, scFv-GFP; Desmoglein-3 (Homo sapiens), P32926; DSG3-coupled beads, scFv-anti-DSG3-GFP binding; hits give low values; binding (percent of control), % at 10 µM; actives 0.48% (n = 310,000); AID 588358, 2011;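 active means binding more than 3 SD below its plate's average and above zero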;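 further: hits lower antibody fragment binding to DSG3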
Target sequence (P32926 whole entry, looked up, the tested form may be a part): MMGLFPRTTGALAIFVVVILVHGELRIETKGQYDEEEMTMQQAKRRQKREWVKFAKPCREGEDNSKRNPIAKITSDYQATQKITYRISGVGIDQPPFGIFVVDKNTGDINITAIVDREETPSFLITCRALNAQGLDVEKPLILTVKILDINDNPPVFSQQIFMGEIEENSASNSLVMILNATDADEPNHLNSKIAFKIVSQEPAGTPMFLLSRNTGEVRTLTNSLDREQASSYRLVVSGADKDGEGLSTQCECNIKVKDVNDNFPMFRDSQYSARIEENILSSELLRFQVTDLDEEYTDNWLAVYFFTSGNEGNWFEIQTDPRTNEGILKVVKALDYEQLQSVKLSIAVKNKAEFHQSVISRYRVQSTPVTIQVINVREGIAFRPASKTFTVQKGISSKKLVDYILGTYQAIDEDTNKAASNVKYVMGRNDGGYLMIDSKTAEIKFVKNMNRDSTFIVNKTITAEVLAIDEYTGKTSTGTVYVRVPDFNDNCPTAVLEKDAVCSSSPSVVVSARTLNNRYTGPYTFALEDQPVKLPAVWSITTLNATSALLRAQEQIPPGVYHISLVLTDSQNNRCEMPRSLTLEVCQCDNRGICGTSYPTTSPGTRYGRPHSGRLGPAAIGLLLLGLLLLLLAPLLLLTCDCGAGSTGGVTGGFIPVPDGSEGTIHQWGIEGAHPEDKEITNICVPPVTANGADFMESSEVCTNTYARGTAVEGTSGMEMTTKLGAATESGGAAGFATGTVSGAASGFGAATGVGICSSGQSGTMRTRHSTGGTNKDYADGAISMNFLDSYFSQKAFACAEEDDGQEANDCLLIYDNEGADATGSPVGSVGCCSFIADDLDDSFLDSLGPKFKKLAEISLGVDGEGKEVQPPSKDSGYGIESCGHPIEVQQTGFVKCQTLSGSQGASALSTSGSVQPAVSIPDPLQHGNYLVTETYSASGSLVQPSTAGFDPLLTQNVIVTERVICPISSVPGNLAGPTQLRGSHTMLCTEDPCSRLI
ALR inh: inhibitors of human ALR sulfhydryl oxidase, primary screen, biochemical, H2O2 detection, HRP-luminol luminescence, single point. actives 3.8% (n = 290,000). FAD-linked sulfhydryl oxidase ALR (Homo sapiens), P55789. purified ALR, DTT oxidation. inhibition, % (no concentration beside the values);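 active means mean replicate inhibition above about 79%, with every replicate also reaching it, limit read from the data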
Starred values were filed as active, the others as inactive; ? = inconclusive; . = no result given. Only some compounds are listed: those with a hit (about 4.6% of all), similar ones and a draw of the others.

SMILES	NLRP3 yeast inh	NALP1 inh	Arr AP2 block	PolyA inh	DSG3 Ab inh	ALR inh
O=C(O)c1ccc2c(=O)n3c(nc2c1)/C(=C/c1ccc(F)cc1)CC3	-4	33	4	3	96	.
Cc1ccn(CCNC(=O)C2CCC(=O)N(Cc3ccc(Cl)cc3)C2)n1 (configuration not stated)	13	21	7	-6	.	7
CC1=CC(=O)C=C(C)C1=NOC(=O)c1cccc([N+](=O)[O-])c1	2	1	28	-7	?	100*
COc1cccc(NC(=O)NNC(=O)CCc2ccc(O)c(O)c2)c1	10	8	-2	9	101	99*
CC(C)[C@@]1(c2ccc(Cl)cc2)ON(c2ccccc2C(F)(F)F)C1=O	12	.	.	.	.	-12
Nc1nnc(SCC(=O)N2CCN(c3ccccc3)CC2)n1-c1ccccc1	12	0	7	17	97	98*
CC(NC(=O)c1ccc2c(c1)C(=O)N(Cc1cccnc1)C2=O)c1ccccc1 (configuration not stated)	9	18	-13	-24	104	-2
CCN(CC(=O)Nc1cc(Cl)ccc1C)C(=O)c1nc2nc(C)cc(C)n2n1	7	.	-6	.	108	2
COc1ccccc1C=NN1C(=O)CSC1=S	.	.	2	.	100	.
COc1ccc(S(=O)(=O)Cc2ccc(C(=O)N3CCCC3)o2)cc1	7	-34	4	6	103	94*
Cc1ccc(NC(=O)CSc2nc3ccccc3c(=O)n2CCCN2CCCCC2)cc1C	2	8	3	4	104	98*
COc1ccc(/C=N/NC(=O)CSCC(=O)Nc2ccccc2)cc1	15	11	35	-3	110	-5
O=C(Cc1cccs1)NNC(=S)NC(=O)c1ccccc1	30	-6	14	-44	96	98*
CCOC(=O)C1=CN(CC)S(=O)(=O)NC1c1cccc(OC)c1 (configuration not stated)	.	.	2	.	94	.
COc1ccccc1CCNC(=O)CSc1nc(=O)[nH]c2c1CCC2	21	.	-6	2	94	-2
CN1\C(=C/C=C/C=C/C=[N+](C)C)C(C)(C)c2ccccc21	.	14	15	-2	66*	.
Cc1cc(C)cc(Nc2ccc(C(=O)O)cc2N)c1	17	5	-5	27	103	.
CC12CCC(C(=O)NNC(=O)c3ccccc3)(OC1=O)C2(C)C (configuration not stated)	11	10	1	4	105	-2
CCN1C(=O)/C(=C\N(C)C)NC1=S	16	8	-1	-2	101	98*
O=C(Nc1ccc(O)cc1)/C(=C\c1cccs1)NC(=O)c1ccccc1	2	36	18	9	96	100*
COc1cc(/C=N/NC(=O)C2(O)c3ccccc3-c3ccccc32)ccc1O	-5	-30	6	12	106	99*
CCOC(=O)c1oc2ccc(Br)cc2c1COC(=O)C1=COCCO1	23	.	14	17	97	-1
CCN(c1ccccc1)S(=O)(=O)c1ccc(Cl)c(NC(=O)c2ccc(=O)[nH]n2)c1	9	.	6	.	21*	1
O=C(CNS(=O)(=O)c1ccc([N+](=O)[O-])cc1)N/N=C\c1ccc(O)cc1	4	9	0	0	105	99*
Cc1ccc(S(=O)(=O)c2c(CO)c(-c3ccccc3)nn2C)cc1	31	9	31	13	101	-13
SMILES	NLRP3 yeast inh	NALP1 inh	Arr AP2 block	PolyA inh	DSG3 Ab inh	ALR inh
NC(=O)C1CCN(CC(=O)Nc2ccccc2Sc2ccc(Cl)cc2)CC1	5	8	-5	6	111	87*
Cc1cc(OC(C)C(=O)NCCCN2CCOCC2)ccc1Cl (configuration not stated)	16	8	-4	-4	106	-1
NC(=S)Nc1ccc(Oc2ccc(NC(N)=S)cc2)cc1	18	10	22	-1	109	99*
Cc1nc(SCC(=O)Nc2nccs2)c(C#N)c(C)c1C	14	.	8	.	98	-6
CCCCc1ccc(NC(=O)CSc2nc(=O)n(CCN3CCOCC3)c3c2CCC3)cc1	-3	.	0	13	106	99*
COc1cc(/C=N/NC(=O)C2=NNC(=O)C2C)ccc1O (configuration not stated)	-8	.	0	-13	97	98*
O=C(COc1ccc(Cl)cc1Cl)Nn1c(=S)[nH]c2ncccc2c1=O	26	20	-5	9	127	?
CCOC(=O)N1CCC(N2C(=O)c3cc(C(=O)NC4CCCCC4)ccc3C2O)CC1 (configuration not stated)	11	-12	-1	0	111	94*
COc1ccc(C(=O)N/N=C/c2c[nH]c3ccccc23)cc1	17	-9	11	0	112	12
Cc1cc(N2CCOCC2)c2c(N)c(C)cc(C)c2n1	7	19	-14	.	88	99*
NC(=S)NNC(=O)COc1ccccc1O	6	.	-2	-15	90	89*
Cc1cc(-c2ccccc2)c2c(=O)n(-c3ccccc3)[nH]c2n1	26	17	-4	4	94	99*
COCCNC(=S)Nc1ccc(N2CCCCC2)cc1	16	-7	40	-5	95	99*
CN(C)c1ccc(CN(C)C2CCCCC2)cc1	13	-11	0	-17	96	38
O=C1NN(c2ccccc2)C(=O)/C1=C/c1ccc(-c2ccc(C(=O)O)cc2)o1	33	-4	1	-3	97	99*
c1ccc(CCCN2CCN(c3ccccc3)CC2)cc1	14	6	4	-21	122	86*
Cc1oc2c(c(=O)c1C)C(=O)CC(c1ccccc1)C2 (configuration not stated)	10	-1	9	2	95	.
O=C(N/N=C/c1coc2ccccc2c1=O)c1cc(Br)c(O)c(Br)c1	13	13	-16	15	.	98*
O=C(CSc1nc2ccccc2c(=O)[nH]1)c1ccc(O)c(O)c1	18	-8	7	-7	102	99*

Bioassay records: PubChem BioAssay, several laboratories
